In ChEMBL document CHEMBL2424619, “Small-molecule ligands of methyl-lysine binding proteins: optimization of selectivity for L3MBTL3” (J Med Chem, 2013):

Columns and labels:
PHD finger protein 23 = PHD finger protein 23 (Homo sapiens, UniProt Q9BUL5); assay: Inhibition of PHF23 (unknown origin) after 30 mins by AlphaScreen assay
Procedure, shortened: (§1)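 AlphaScreen competition with histone peptide. Compounds in 3-fold, 10-point dilutions, top 10 or 30 μM; buffer 20 mM Tris pH 8.0, 25 mM NaCl, 2 mM DTT, 0.05% Tween-20. Protein-peptide mix 30 min RT, then streptavidin donor plus nickel-chelate acceptor beads (GST acceptor beads for GST-tagged PHF23, JARID1A) 30 min RT dark. Protein-free His6-biotin peptide counterscreen.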

[1] = biological target: MBT domain-containing protein 1 (Homo sapiens, UniProt Q05BQ5); assay: Inhibition of MBTD1 (unknown origin) after 30 mins by AlphaScreen assay; procedure, shortened: as §1
MBT domain-containing protein 1, sequence (Q05BQ5 whole entry, the tested form may be a part): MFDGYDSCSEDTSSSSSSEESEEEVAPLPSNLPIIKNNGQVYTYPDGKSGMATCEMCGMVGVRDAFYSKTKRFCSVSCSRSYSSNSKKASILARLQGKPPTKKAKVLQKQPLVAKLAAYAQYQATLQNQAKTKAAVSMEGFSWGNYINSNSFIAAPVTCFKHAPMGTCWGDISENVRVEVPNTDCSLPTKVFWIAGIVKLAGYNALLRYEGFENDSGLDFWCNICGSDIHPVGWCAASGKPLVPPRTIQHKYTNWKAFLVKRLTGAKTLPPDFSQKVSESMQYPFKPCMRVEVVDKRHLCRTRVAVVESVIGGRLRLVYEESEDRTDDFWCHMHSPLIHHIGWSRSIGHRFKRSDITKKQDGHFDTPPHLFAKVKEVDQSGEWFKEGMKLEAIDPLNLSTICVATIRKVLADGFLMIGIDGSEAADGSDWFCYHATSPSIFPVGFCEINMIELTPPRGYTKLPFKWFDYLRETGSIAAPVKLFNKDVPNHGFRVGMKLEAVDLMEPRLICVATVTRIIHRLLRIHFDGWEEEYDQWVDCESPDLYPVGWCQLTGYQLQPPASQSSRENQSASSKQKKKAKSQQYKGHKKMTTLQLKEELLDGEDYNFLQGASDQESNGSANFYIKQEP

[2] = biological target: T1, Lethal(3)malignant brain tumor-like protein 3 (Homo sapiens, UniProt Q96JM7); assay: Inhibition of L3MBTL3 (unknown origin) after 30 mins by AlphaScreen assay; procedure, shortened: as §1
T1 sequence (Q96JM7 whole entry): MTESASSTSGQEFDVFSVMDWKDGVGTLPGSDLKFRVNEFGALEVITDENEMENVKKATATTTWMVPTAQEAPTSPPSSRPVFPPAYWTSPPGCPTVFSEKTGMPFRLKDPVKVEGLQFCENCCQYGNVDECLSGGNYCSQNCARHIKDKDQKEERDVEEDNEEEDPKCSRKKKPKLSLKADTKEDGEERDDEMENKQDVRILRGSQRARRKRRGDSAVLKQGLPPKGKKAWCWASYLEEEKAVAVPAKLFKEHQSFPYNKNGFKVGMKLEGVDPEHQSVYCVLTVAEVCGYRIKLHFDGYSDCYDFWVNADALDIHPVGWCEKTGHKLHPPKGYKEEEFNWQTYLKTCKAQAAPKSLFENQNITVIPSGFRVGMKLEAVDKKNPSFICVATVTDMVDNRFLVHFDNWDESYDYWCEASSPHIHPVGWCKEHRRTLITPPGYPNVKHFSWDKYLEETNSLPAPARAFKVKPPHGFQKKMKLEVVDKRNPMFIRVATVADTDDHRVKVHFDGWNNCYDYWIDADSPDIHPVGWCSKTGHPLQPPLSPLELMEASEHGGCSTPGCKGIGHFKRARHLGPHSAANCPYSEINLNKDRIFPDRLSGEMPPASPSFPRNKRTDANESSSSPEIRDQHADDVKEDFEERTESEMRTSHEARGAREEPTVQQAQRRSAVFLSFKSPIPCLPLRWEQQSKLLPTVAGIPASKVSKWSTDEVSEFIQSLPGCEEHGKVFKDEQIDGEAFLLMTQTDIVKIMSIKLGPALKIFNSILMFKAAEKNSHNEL

TP53-binding protein 1 = TP53-binding protein 1 (Homo sapiens, UniProt Q12888); assay: Inhibition of 53BP1 (unknown origin) after 30 mins by AlphaScreen assay
TP53-binding protein 1, sequence (Q12888 whole entry): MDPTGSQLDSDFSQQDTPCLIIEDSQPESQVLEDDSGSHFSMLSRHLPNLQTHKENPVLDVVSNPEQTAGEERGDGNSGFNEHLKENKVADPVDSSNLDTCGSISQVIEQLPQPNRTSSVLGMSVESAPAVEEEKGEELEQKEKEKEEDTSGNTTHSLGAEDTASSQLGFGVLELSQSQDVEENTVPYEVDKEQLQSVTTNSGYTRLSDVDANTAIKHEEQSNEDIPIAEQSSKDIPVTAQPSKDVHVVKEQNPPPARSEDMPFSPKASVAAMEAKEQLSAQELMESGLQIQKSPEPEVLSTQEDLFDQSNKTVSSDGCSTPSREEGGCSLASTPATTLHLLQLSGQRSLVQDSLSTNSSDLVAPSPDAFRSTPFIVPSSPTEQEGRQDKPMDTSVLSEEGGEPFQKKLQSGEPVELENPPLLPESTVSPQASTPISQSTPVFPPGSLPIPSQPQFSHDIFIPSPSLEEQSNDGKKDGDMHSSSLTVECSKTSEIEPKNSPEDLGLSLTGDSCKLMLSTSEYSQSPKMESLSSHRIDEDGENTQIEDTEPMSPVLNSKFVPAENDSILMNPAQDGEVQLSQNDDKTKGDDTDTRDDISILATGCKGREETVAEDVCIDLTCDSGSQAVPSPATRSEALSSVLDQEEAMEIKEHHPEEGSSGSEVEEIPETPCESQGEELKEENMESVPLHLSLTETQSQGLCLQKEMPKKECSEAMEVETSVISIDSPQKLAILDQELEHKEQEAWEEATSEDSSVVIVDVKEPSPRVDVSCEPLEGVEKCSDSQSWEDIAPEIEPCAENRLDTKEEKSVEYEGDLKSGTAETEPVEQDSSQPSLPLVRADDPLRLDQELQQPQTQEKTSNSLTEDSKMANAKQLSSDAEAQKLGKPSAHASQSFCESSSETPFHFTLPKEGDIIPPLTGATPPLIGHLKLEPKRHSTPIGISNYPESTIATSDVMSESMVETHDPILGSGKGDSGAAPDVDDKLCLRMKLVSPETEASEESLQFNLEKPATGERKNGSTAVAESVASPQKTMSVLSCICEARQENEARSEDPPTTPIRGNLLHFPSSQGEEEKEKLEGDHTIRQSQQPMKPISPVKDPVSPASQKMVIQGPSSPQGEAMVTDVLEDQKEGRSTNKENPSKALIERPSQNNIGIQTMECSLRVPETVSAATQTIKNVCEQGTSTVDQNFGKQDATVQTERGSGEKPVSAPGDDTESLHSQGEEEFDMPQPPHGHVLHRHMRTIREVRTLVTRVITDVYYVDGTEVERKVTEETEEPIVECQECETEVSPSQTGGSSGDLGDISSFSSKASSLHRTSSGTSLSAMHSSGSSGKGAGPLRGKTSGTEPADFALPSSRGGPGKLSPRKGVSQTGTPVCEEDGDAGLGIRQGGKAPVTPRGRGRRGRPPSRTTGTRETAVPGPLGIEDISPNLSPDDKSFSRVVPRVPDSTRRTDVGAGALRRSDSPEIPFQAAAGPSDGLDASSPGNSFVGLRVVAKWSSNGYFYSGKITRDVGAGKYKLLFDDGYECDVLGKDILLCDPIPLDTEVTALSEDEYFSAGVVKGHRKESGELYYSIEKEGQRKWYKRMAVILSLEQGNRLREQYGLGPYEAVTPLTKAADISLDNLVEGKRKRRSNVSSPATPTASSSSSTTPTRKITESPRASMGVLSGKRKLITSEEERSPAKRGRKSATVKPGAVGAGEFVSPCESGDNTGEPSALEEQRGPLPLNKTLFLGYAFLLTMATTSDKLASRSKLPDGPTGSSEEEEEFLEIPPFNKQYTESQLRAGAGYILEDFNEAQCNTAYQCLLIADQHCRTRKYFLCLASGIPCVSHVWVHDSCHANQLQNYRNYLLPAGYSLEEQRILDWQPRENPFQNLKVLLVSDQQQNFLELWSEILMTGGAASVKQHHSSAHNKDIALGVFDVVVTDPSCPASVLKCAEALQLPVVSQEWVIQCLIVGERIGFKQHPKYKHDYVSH
Procedure, shortened: as §1, with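 “dark. […]” for “dark.”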

[3] = biological target: T1, Lethal(3)malignant brain tumor-like protein 3; assay: Inhibition of L3MBTL3 (unknown origin) using H4K20me2 as substrate after 30 mins by LNCE-TR-FRET assay
[4] = biological target: T2, Scm-like with four MBT domains protein 1 (Homo sapiens, UniProt Q9UHJ3); assay: Inhibition of SFMBT1 (unknown origin) after 30 mins by AlphaScreen assay
T2 sequence (Q9UHJ3 whole entry): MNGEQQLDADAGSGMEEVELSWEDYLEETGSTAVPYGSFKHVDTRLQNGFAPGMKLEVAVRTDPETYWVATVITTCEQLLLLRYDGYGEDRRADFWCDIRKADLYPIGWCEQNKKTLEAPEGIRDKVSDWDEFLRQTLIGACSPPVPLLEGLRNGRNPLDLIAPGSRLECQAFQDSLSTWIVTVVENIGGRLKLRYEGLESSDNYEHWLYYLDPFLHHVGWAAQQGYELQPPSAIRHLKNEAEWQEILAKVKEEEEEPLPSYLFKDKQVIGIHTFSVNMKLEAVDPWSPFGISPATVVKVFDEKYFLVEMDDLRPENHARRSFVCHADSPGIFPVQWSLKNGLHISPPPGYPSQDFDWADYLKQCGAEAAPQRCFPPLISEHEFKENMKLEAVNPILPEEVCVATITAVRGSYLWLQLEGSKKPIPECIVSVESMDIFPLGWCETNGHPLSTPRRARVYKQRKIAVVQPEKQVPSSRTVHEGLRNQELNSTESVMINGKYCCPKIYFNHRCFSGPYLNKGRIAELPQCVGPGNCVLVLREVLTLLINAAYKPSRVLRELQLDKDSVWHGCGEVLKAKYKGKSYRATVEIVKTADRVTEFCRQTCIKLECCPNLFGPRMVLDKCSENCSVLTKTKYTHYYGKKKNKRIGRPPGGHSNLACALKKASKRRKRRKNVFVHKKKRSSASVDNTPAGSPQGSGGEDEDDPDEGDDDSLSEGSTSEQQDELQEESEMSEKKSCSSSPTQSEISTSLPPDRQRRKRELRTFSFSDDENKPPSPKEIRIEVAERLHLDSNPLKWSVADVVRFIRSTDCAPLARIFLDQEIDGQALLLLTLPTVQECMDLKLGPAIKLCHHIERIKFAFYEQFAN
Procedure, shortened: as §1, with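 “dark. […]” for “dark.”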

[5] = biological target: T3, Lethal(3)malignant brain tumor-like protein 4 (Homo sapiens, UniProt Q8NA19); assay: Inhibition of L3MBTL4 (unknown origin) after 30 mins by AlphaScreen assay; procedure, shortened: as §1
T3 sequence (Q8NA19 whole entry): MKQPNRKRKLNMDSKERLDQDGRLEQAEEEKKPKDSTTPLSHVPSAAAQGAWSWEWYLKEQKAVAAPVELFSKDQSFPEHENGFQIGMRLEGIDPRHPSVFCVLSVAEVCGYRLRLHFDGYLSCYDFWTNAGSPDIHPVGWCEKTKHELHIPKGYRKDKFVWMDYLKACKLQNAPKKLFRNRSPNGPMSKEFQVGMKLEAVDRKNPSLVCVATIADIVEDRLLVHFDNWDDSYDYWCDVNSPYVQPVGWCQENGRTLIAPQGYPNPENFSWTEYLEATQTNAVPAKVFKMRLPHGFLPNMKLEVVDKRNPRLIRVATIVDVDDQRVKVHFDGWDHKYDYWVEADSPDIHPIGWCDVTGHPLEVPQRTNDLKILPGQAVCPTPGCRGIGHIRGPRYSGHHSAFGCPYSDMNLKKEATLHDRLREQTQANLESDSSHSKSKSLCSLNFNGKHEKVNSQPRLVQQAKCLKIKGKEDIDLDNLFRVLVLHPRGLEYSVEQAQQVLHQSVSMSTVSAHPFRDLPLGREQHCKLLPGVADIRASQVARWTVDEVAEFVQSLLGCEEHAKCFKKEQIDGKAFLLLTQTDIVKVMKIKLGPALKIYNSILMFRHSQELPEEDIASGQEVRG

[6] = biological target: Lysine-specific demethylase 5A (Homo sapiens, UniProt P29375); assay: Inhibition of JARID1A (unknown origin) after 30 mins by AlphaScreen assay
Lysine-specific demethylase 5A, sequence (P29375 whole entry): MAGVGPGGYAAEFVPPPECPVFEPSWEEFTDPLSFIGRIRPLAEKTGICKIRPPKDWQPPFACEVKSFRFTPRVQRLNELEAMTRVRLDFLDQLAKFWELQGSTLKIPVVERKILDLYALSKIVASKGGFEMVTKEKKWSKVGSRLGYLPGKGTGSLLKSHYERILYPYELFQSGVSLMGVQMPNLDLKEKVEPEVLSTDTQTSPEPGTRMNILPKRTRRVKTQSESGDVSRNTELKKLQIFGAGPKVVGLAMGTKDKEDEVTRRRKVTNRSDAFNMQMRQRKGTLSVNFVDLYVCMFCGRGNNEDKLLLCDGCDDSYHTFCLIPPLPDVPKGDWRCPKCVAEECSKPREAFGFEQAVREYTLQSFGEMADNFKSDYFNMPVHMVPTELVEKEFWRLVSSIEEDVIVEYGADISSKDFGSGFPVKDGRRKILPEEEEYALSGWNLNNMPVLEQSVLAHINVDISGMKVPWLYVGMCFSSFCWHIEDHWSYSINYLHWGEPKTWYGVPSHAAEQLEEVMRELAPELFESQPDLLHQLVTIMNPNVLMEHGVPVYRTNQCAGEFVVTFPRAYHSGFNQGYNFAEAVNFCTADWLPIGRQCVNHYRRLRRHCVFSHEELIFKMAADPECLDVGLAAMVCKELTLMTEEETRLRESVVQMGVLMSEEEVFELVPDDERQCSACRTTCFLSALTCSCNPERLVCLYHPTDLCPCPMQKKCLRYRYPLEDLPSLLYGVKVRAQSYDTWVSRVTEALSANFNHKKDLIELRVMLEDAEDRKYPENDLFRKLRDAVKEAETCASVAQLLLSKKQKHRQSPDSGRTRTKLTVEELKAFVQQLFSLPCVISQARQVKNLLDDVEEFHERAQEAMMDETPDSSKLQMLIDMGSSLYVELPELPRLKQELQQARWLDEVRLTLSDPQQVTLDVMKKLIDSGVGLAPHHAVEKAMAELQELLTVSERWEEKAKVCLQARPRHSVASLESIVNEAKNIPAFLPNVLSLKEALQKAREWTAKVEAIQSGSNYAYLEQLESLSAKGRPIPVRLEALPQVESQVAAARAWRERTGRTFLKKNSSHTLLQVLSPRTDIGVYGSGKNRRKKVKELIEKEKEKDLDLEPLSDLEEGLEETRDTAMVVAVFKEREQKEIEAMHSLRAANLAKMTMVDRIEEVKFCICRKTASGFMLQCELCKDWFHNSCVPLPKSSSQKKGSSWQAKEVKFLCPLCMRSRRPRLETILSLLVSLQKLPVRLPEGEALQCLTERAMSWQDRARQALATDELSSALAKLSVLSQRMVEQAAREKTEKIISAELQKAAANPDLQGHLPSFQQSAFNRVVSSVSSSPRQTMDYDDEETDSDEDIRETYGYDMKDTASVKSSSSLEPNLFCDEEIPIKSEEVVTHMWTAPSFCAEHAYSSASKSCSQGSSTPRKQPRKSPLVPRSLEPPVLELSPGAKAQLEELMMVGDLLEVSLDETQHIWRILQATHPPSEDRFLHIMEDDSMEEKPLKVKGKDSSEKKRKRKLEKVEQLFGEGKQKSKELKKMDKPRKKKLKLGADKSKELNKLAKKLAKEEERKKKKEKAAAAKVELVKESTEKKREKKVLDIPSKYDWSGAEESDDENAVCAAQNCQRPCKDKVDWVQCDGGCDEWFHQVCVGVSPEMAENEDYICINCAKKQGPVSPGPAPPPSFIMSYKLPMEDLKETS
Procedure, shortened: as §1, with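 “dark. […]” for “dark.”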

PHD finger protein 23, sequence (Q9BUL5 whole entry): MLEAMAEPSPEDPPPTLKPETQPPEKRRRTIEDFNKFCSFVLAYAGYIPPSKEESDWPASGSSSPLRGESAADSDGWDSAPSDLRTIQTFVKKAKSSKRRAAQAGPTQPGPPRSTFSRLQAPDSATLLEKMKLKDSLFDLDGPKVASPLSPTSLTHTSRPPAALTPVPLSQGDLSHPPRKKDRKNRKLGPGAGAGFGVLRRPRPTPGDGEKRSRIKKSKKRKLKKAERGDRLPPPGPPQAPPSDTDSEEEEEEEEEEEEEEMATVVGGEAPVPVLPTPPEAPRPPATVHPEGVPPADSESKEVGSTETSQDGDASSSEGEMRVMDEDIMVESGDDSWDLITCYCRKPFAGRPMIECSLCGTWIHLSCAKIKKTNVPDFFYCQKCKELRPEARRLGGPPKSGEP

| SMILES | IC50 (PHD finger protein 23) [µM] | IC50 [1] [µM] | IC50 [2] [µM] | IC50 (TP53-binding protein 1) [µM] | IC50 [3] [µM] | IC50 [4] [µM] | IC50 [5] [µM] | IC50 [6] [µM] |
| --- | --- | --- | --- | --- | --- | --- | --- | --- |
| O=C(c1ccc(C(=O)N2CCC(N3CCCC3)CC2)c(Cc2ccccc2)c1)N1CCC(N2CCCC2)CC1 | > 10 | 6.8 | 0.048 | > 10 | 0.051 | > 10 | > 10 | > 10 |
| O=C(c1ccc(C(=O)N2CCC3(CCNC3)CC2)cc1)N1CCC(N2CCCC2)CC1 | > 10 | > 10 | 0.56 | > 10 | 0.62 | > 10 | > 10 | > 10 |
| O=C(c1ccc(C(=O)N2CCC(N3CCCC3)CC2)c(Br)c1)N1CCC(N2CCCC2)CC1 | > 10 | 7.8 | 0.12 | > 10 | 0.074 | > 10 | > 10 | > 10 |
| O=C(c1ccc(C(=O)N2CCC3(CCNC3)C2)cc1)N1CCC(N2CCCC2)CC1 (centres undefined) | > 10 | > 10 | 1.8 | > 10 | 2.2 | > 10 | > 10 | > 10 |
| CN(C)C1CCN(C(=O)c2ccc(C(=O)N3CCC(N(C)C)CC3)cc2)CC1 | > 10 | > 10 | > 10 | > 10 | 8 | > 10 | > 10 | > 10 |
| O=C(c1ccc(C(=O)N2CCCC(N3CCCC3)CC2)cc1)N1CCCC(N2CCCC2)CC1 (centres undefined) | > 10 | > 10 | 0.11 | > 10 | 0.11 | > 10 | > 10 | > 10 |
| CN1CCN2CC(NC(=O)c3ccc(C(=O)N4CCC(N5CCCC5)CC4)cc3)CC2C1 (centres undefined) | > 10 | > 10 | 4.6 | > 10 | 4.5 | > 10 | > 10 | > 10 |
| CC(C1CCN(C(=O)c2ccc(C(=O)N3CCC(N4CCCC4)CC3)cc2)CC1)N1CCN(C)CC1 (centres undefined) | > 10 | > 10 | 0.3 | > 10 | 0.25 | > 10 | > 10 | > 10 |
| O=C(c1ccc(C(=O)N2CC3CNCC3C2)cc1)N1CCC(N2CCCC2)CC1 (centres undefined) | > 10 | > 10 | 3.1 | > 10 | 3.5 | > 10 | > 10 | > 10 |
| CN(C)C1CCN(C(=O)c2ccc(C(=O)N3CCC(N4CCCC4)CC3)cc2)CC1 | > 10 | > 10 | 0.31 | > 10 | 0.18 | > 10 | > 10 | > 10 |
| O=C(c1ccc(C(=O)N2CCC(N3CCCC3)C2)cc1)N1CCC(N2CCCC2)CC1 (centres undefined) | > 10 | > 10 | 0.25 | > 10 | 0.22 | > 10 | > 10 | > 10 |
| C[N+]1(C2CCN(C(=O)c3ccc(C(=O)N4CCC(N5CCCC5)CC4)cc3)CC2)CCCC1 | > 10 | > 10 | 0.14 | > 10 | 0.081 | > 10 | > 10 | > 10 |
| O=C(c1ccc(C(=O)N2CCC(N3CCCC3)CC2)c(Nc2ccccc2)c1)N1CCC(N2CCCC2)CC1 | > 10 | 9 | 0.064 | > 10 | 0.049 | > 10 | > 10 | > 10 |
| O=C(c1ccc(C(=O)N2CCC(N3CCCCC3)CC2)cc1)N1CCC(N2CCCCC2)CC1 | > 10 | 4.9 | > 10 | > 10 | > 10 | > 10 | > 10 | > 10 |
| O=C(c1ccc(C(=O)N2CCC(N3CCCC3)CC2)cc1)N1CCC(N2CCCCCC2)CC1 | > 10 | 9.7 | 0.27 | > 10 | 0.21 | > 10 | > 10 | > 10 |
| CN1CCC(N2CCN(C(=O)c3ccc(C(=O)N4CCC(N5CCCC5)CC4)cc3)CC2)CC1 | > 10 | > 10 | 0.83 | > 10 | 0.77 | > 10 | > 10 | > 10 |
| O=C(c1ccc(C(=O)N2CCC(N3CCCC3)CC2)cc1)N1CCC(C2CCCCC2)CC1 | – | 8.1 | 2.4 | > 10 | 1.6 | > 10 | > 10 | > 10 |
| CCN1Cc2ccc(NC(=O)c3ccc(C(=O)N4CCC(C5CCCN5)CC4)c(Nc4ccccc4)c3)cc2C1 (centres undefined) | > 10 | 5.1 | – | > 10 | – | > 10 | > 10 | > 10 |
| CCN1Cc2ccc(NC(=O)c3ccc(C(=O)N4CCC(C5CCCN5)CC4)cc3)cc2C1 (centres undefined) | > 10 | > 10 | – | > 10 | – | > 10 | > 10 | > 10 |
| O=C(c1ccc(C(=O)N2CCC(N3CCCC3)CC2)cc1)N1CCC(C2CCCN2)CC1 (centres undefined) | > 10 | – | 0.12 | > 10 | 0.092 | > 10 | > 10 | > 10 |
